Assay results from ChEMBL document CHEMBL1131294, “Universal template approach to drug design: polyamines as selective muscarinic receptor antagonists” (J Med Chem, 1998).

Key:
[1] = molecular target: Muscarinic acetylcholine receptor M3 (Cavia porcellus, UniProt Q8VH26); assay: Antagonist affinity evaluated against Muscarinic acetylcholine receptor M3 in isolated guinea pig longitudinal Ileum.; format: functional, tissue-based; conditions: read-out: pA2 (converted)
Procedure, shortened: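 Guinea pig left atria (M2, negative inotropism, electrically driven at 1 Hz) and ileum longitudinal muscle (M3, contraction). Agonist: arecaidine propargyl ester. Ileum: isotonic recording, at least 30 min equilibration. APE curves (0.01-0.5 µM) taken at 30-min intervals, the second curve serving as control. After 60 min antagonist incubation the curve was repeated. Dose ratios at agonist EC50, 3-6 antagonist concentrations, 4-6 replicates each; pA2 from Schild plots constrained to slope -1.0.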

[2] = molecular target: Muscarinic acetylcholine receptor M2 (Cavia porcellus); assay: Antagonist affinity evaluated against Muscarinic acetylcholine receptor M2 in isolated guinea pig left atrium; conditions: read-out: pA2 (converted)
[3] = molecular target: T1, Muscarinic acetylcholine receptor M1 (Rattus norvegicus, UniProt P08482); assay: Binding affinity for rat cortex Muscarinic acetylcholine receptor M1
T1 sequence (P08482 whole entry): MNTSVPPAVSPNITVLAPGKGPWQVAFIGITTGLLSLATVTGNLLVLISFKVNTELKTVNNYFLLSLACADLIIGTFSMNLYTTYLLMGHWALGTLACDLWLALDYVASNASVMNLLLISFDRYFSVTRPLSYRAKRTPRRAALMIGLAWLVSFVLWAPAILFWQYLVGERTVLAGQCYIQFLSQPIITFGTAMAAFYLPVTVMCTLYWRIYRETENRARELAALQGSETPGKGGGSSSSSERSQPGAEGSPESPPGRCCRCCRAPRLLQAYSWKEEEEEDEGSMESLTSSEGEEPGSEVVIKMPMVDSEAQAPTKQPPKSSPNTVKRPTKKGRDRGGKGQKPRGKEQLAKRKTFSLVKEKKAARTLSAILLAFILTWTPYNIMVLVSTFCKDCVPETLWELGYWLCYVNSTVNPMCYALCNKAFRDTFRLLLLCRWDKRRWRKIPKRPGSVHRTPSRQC
Procedure, shortened: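 Rat cerebral cortex homogenate (200 µg protein) competed against 5 nM [3H]pirenzepine. Incubation 2 h at 25 °C in 50 mM sodium phosphate pH 7.4 with 2 mM MgCl2 and 1% BSA. Nonspecific binding defined with 10 µM atropine. Filtration on PEI-soaked glass-fiber filters. Ki by Cheng-Prusoff; at least three experiments, each in triplicate.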

[4] = molecular target: T2, Muscarinic acetylcholine receptor M4 (Rattus norvegicus, UniProt P08485); assay: […] to Muscarinic acetylcholine receptor M4
T2 sequence (P08485 whole entry): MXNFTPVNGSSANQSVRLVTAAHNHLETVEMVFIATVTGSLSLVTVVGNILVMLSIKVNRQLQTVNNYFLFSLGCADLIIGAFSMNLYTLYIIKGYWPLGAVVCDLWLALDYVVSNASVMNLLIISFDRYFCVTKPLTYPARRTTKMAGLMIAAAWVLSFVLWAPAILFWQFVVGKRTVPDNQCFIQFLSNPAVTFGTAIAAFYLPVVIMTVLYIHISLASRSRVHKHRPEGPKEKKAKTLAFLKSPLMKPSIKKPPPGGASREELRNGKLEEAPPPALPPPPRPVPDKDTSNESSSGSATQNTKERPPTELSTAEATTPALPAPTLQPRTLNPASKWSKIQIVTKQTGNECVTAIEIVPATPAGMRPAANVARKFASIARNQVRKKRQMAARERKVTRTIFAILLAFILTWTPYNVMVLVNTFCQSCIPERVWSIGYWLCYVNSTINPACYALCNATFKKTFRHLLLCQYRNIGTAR
Procedure, shortened: (§1)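 Competition against 0.7-0.8 nM [3H]NMS using homogenates of rat heart (M2) or submaxillary gland (M3), 500 µg protein each, or NG 108-15 cells (M4), 600 µg protein. Incubation 2 h at 25 °C in 50 mM sodium phosphate pH 7.4 with 2 mM MgCl2 and 1% BSA. Nonspecific binding defined with 10 µM atropine. Filtration; Ki by Cheng-Prusoff; at least three experiments, each in triplicate.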

[5] = molecular target: Muscarinic acetylcholine receptor M3 (Rattus norvegicus, UniProt P08483); assay: Inhibition of [3H]NMS binding to rat submaxillary gland Muscarinic acetylcholine receptor M3; procedure, shortened: as §1
[6] = molecular target: T3, Muscarinic acetylcholine receptor M2 (Rattus norvegicus, UniProt P10980); assay: Inhibition of [3H]NMS binding to rat heart Muscarinic acetylcholine receptor M2
T3 sequence (P10980 whole entry): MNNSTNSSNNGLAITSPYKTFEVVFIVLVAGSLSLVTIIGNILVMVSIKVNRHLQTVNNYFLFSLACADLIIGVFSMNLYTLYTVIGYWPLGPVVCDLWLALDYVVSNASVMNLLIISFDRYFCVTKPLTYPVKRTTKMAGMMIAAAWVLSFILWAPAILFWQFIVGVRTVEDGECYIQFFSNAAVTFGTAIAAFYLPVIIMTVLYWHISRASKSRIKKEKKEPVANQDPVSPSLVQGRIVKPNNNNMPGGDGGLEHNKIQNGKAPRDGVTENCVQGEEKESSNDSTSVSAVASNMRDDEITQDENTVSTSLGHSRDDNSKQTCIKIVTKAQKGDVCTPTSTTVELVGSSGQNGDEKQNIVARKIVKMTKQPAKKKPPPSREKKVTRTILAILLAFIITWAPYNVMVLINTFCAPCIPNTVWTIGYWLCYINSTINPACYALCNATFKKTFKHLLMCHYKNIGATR

Muscarinic acetylcholine receptor M3 (Cavia porcellus, UniProt Q8VH26), sequence (Q8VH26 whole entry): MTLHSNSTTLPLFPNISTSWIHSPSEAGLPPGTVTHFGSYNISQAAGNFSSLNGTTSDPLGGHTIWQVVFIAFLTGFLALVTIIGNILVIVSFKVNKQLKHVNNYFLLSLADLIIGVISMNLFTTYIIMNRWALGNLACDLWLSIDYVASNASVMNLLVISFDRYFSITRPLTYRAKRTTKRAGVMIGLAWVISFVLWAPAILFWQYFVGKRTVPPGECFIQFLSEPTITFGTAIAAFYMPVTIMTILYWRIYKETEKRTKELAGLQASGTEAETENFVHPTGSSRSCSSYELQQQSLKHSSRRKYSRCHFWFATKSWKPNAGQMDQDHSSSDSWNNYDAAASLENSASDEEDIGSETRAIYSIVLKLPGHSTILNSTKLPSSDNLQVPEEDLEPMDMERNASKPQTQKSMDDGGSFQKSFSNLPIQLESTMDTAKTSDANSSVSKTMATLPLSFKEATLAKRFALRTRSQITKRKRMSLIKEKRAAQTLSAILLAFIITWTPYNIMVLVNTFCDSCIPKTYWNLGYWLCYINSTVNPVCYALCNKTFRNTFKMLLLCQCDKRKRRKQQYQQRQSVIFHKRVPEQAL
Muscarinic acetylcholine receptor M3 (Rattus norvegicus, UniProt P08483), sequence (P08483 whole entry): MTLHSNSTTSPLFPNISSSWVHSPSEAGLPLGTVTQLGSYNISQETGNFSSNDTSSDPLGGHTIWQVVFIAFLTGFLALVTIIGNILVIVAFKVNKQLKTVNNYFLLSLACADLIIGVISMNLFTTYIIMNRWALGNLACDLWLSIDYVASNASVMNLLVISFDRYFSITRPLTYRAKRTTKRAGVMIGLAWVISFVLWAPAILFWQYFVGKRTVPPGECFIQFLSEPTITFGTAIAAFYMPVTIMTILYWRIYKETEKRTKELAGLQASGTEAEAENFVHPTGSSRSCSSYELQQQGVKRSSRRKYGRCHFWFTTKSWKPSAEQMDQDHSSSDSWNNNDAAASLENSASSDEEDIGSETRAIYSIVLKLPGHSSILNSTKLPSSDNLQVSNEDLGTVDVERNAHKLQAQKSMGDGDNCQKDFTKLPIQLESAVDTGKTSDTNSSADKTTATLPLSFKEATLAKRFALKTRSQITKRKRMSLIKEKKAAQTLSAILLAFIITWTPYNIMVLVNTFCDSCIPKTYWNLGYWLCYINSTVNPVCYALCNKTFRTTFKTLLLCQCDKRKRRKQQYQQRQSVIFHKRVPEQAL

Structure (SMILES) | Kb [1] [nM] | Kb [2] [nM] | Ki [3] [nM] | Ki [4] [nM] | Ki [5] [nM] | Ki [6] [nM]
CN(CCCCCCCCN(C)C(=O)CCCCCNCC(=O)N1c2ccccc2C(=O)Nc2cccnc21)C(=O)CCCCCNCC(=O)N1c2ccccc2C(=O)Nc2cccnc21 | 72.4 | 0.501 |  |  |  | 
CN(CCCCCCCCN(C)CCCCCCNCC(=O)N1c2ccccc2NC(=O)c2ccccc21)CCCCCCNCC(=O)N1c2ccccc2NC(=O)c2ccccc21 | 112 |  | 14.8 | 2.82 | 115 | 
CN(CCCCCCCCN(C)C(=O)CCCCCN(CC(=O)N1c2ccccc2C(=O)Nc2cccnc21)CC(=O)N1c2ccccc2C(=O)Nc2cccnc21)C(=O)CCCCCN | 7240 | 5620 |  |  |  | 
CN(CCCCCCCCN(C)CCCCCCN(CC(=O)N1c2ccccc2C(=O)Nc2cccnc21)CC(=O)N1c2ccccc2C(=O)Nc2cccnc21)CCCCCCNCC(=O)N1c2ccccc2C(=O)Nc2cccnc21 [TRIPITRAMINE] |  |  | 3.55 | 11.5 | 148 | 
COc1ccccc1CNCCCCCCNCCCCCCCCNCCCCCCNCc1ccccc1OC [METHOCTRAMINE] | 363 |  |  | 32.4 | 955 | 
CN(CCCCCCCCN(C)C(=O)CCCCCNCC(=O)N1c2ccccc2C(=O)Nc2cccnc21)C(=O)CCCCCN | 437 | 9.77 | 316 | 20 | 158 | 44.7
CN(CCCCCCCCN(C)C(=O)CCCCCN(CC(=O)N1c2ccccc2C(=O)Nc2cccnc21)CC(=O)N1c2ccccc2C(=O)Nc2cccnc21)C(=O)CCCCCN(CC(=O)N1c2ccccc2C(=O)Nc2cccnc21)CC(=O)N1c2ccccc2C(=O)Nc2cccnc21 | 2140 | 17.8 |  |  |  | 
CN(CCCCCCCCN(C)CCCCCCN(CC(=O)N1c2ccccc2NC(=O)c2ccccc21)CC(=O)N1c2ccccc2NC(=O)c2ccccc21)CCCCCCNCC(=O)N1c2ccccc2NC(=O)c2ccccc21 | 44.7 | 0.2 | 0.955 | 41.7 | 110 | 0.437
CN(CCCCCCCCN(C)CCCCCCNCC(=O)N1c2ccccc2NC(=O)c2cccnc21)CCCCCCNCC(=O)N1c2ccccc2NC(=O)c2cccnc21 | 537 | 5.25 | 14.5 | 36.3 | 2570 | 20.9
CN(CCCCCCCCN(C)C(=O)CCCCCN(CC(=O)N1c2ccccc2C(=O)Nc2cccnc21)CC(=O)N1c2ccccc2C(=O)Nc2cccnc21)C(=O)CCCCCNCC(=O)N1c2ccccc2C(=O)Nc2cccnc21 | 550 |  | 50.1 | 158 | 5750 | 
CN(CCCCCCCCN(C)CCCCCCN(CC(=O)N1c2ccccc2NC(=O)c2cccnc21)CC(=O)N1c2ccccc2NC(=O)c2cccnc21)CCCCCCN(CC(=O)N1c2ccccc2NC(=O)c2cccnc21)CC(=O)N1c2ccccc2NC(=O)c2cccnc21 | 1620 |  | 25.1 | 158 | 2510 | 
CN(CCCCCCCCN(C)C(=O)CCCCCNCCCC(=O)N1c2ccccc2C(=O)Nc2cccnc21)C(=O)CCCCCN | 1.86 | 0.457 |  |  |  | 
CN(CCCCCCCCN(C)CCCCCCN(CC(=O)N1c2ccccc2NC(=O)c2cccnc21)CC(=O)N1c2ccccc2NC(=O)c2cccnc21)CCCCCCNCC(=O)N1c2ccccc2NC(=O)c2cccnc21 | 912 | 2.51 | 12.6 | 39.8 | 398 | 0.912

Results, then the compound that gave them:

Kb [1] [nM] | Kb [2] [nM] | Ki [3] [nM] | Ki [4] [nM] | Ki [5] [nM] | Ki [6] [nM] | Structure (SMILES)
18.2 | 9.12 |  |  |  |  | CN(CCCCCCCCN(C)C(=O)CCCCCNCCC(=O)N1c2ccccc2C(=O)Nc2cccnc21)C(=O)CCCCCN
19.5 | 0.977 |  |  |  |  | CN(CCCCCCN)CCCCCCCCN(C)CCCCCCNCCCCC(=O)N1c2ccccc2C(=O)Nc2cccnc21
17 | 2.69 |  |  |  |  | CN(CCCCCCN)CCCCCCCCN(C)CCCCCCNCCC(=O)N1c2ccccc2C(=O)Nc2cccnc21
275 |  | 4.37 | 15.8 | 331 |  | CN(CCCCCCN)CCCCCCCCN(C)CCCCCCNCC(=O)N1c2ccccc2C(=O)Nc2cccnc21
13.8 |  | 63.1 | 63.1 | 70.8 |  | CN(CCCCCCCCN(C)C(=O)CCCCCNCCCCC(=O)N1c2ccccc2C(=O)Nc2cccnc21)C(=O)CCCCCN
4.79 |  | 0.501 | 1.45 | 3.02 |  | CN(CCCCCCN)CCCCCCCCN(C)CCCCCCNCCCC(=O)N1c2ccccc2C(=O)Nc2cccnc21
